What all share (type): ADME, organism-based
For data set [1], the system named is Rattus norvegicus. As to the kind of experiment: Distribution of radioactivity in kidney tissues of Sprague-Dawley rats after 15 min injecton by intravenously; 1.12-2.04. Particulars: in vivo, iv, 0.25 h.
Data set [2] concerns Rattus norvegicus. As to the kind of experiment: Distribution of radioactivity in liver tissues of Sprague-Dawley rats after 5 min injecton by intravenously; 6.76-10.44. Particulars: in vivo, iv.
For data set [3], the system named is Rattus norvegicus. Briefly: Distribution of radioactivity in liver tissues of Sprague-Dawley rats after 60 min injecton by intravenously; 0.75-1.14. Particulars: in vivo, iv, 1 h.
The subject of data set [4] is Rattus norvegicus. As to the kind of experiment: Distribution of radioactivity in kidney tissues of Sprague-Dawley rats after 5 min injecton by intravenously; 13.02-19.07. Particulars: in vivo, iv.
Data set [5] relates to Rattus norvegicus. As to the kind of experiment: Distribution of radioactivity in kidney tissues of Sprague-Dawley rats after 60 min injecton by intravenously; 0.48-0.72. Particulars: in vivo, iv, 1 h.
The test system of data set [6] is Rattus norvegicus. Briefly: Distribution of radioactivity in liver tissues of Sprague-Dawley rats after 15 min injecton by intravenously; 4.01-4.81. Particulars: in vivo, iv, 0.25 h.
For data set [7], the system named is Rattus norvegicus. As to the kind of experiment: Distribution of radioactivity in lung tissues of Sprague-Dawley rats after 15 min injecton by intravenously; 0.4-0.54. Particulars: in vivo, iv, 0.25 h.
For data set [8], the system named is Rattus norvegicus. As to the kind of experiment: Distribution of radioactivity in lung tissues of Sprague-Dawley rats after 5 min injecton by intravenously; 0.47-0.56. Particulars: in vivo, iv.
Data set [9] deals with Rattus norvegicus. As to the kind of experiment: Distribution of radioactivity in lung tissues of Sprague-Dawley rats after 60 min injecton by intravenously; 0.3-0.36. Particulars: in vivo, iv, 1 h.
The subject of data set [10] is Rattus norvegicus. As to the kind of experiment: Distribution of radioactivity in brain tissues of Sprague-Dawley rats after 60 min injecton by intravenously; 0.02-0.03. Particulars: in vivo, iv, 1 h. Summed up: (§1)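 Female Sprague-Dawley rats, 10–12 weeks old (170–200 g), fed ad libitum. The ¹²⁵I-labelled agent was dissolved in minimal Me2SO, diluted with saline to a final 20% Me2SO, filtered (0.22 μm), and injected into a lateral tail vein under ether anaesthesia. Tissues were counted against samples of the injected solution and expressed as % injected dose/g (mean, range). Brain/blood ratio is from the means.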

The test system of data set [11] is Rattus norvegicus. As to the kind of experiment: Distribution of radioactivity in heart tissues of Sprague-Dawley rats after 60 min injecton by intravenously; 0.19-0.23. Particulars: in vivo, iv, 1 h.
For data set [12], the system named is Rattus norvegicus. As to the kind of experiment: Distribution of radioactivity in blood tissues of Sprague-Dawley rats after 60 min injecton by intravenously; 0.25-0.32. Particulars: in vivo, iv, 1 h. Summed up:
as §1

Data set [13] deals with Rattus norvegicus. Briefly: Distribution of radioactivity in brain tissues of Sprague-Dawley rats after 15 min injecton by intravenously; 0.03-0.03. Particulars: in vivo, iv, 0.25 h. The method, boiled down:
as §1

Data set [14] relates to Rattus norvegicus. Briefly: Distribution of radioactivity in heart tissues of Sprague-Dawley rats after 15 min injecton by intravenously; 0.24-0.28. Particulars: in vivo, iv, 0.25 h. Summed up:
as §1

The test system of data set [15] is Rattus norvegicus. As to the kind of experiment: Distribution of radioactivity in blood tissues of Sprague-Dawley rats after 15 min injecton by intravenously; 0.35-0.37. Particulars: in vivo, iv, 0.25 h. Summed up: as §1
In data set [16] the test system is Rattus norvegicus. Briefly: Distribution of radioactivity in blood tissues of Sprague-Dawley rats after 5 min injecton by intravenously; 0.34-0.48. Particulars: in vivo, iv. Summed up: as §1
Data set [17] concerns Rattus norvegicus. As to the kind of experiment: Distribution of radioactivity in heart tissues of Sprague-Dawley rats after 5 min injecton by intravenously; 0.24-0.29. Particulars: in vivo, iv.
The subject of data set [18] is Rattus norvegicus. As to the kind of experiment: Distribution of radioactivity in brain tissues of Sprague-Dawley rats after 5 min injecton by intravenously; 0.02-0.03. Particulars: in vivo, iv. The method, boiled down:
as §1

Take `C[n+]1cccc(C(=O)NCCc2ccc([125I])cc2)c1`: the Distribution in data set [1] was 1.46%; in data set [2], 8.03%; in data set [3], 0.93%; in data set [4], 16.46%; in data set [5], 0.56%; in [6] it was 4.33%. Besides, the Distribution stood at 0.47% in data set [7]; 0.47% in data set [8]; 0.32% in data set [9]; 0.02% in [10]; 0.2% in [11]; 0.27% in data set [12]. The Distribution is 0.03% in [13]; 0.26% in data set [14]; 0.36% in data set [15]; 0.39% in data set [16]; 0.25% in data set [17]; 0.03% in [18].

(Values after ChEMBL document CHEMBL1123067, “Evaluation of the brain-specific delivery of radioiodinated (iodophenyl)alkyl-substituted amines coupled to a dihydropyridine carrier” (J Med Chem, 1985).)
